Assay [1] in a line: Inhibition of human N-myristoyltransferase using H-Gly-Ser-Asn-Lys-Ser-Lys-Pro-Lys-NH2 as substrate by CPM fluorescence assay. In a few lines:
(§1)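 IC50 values (mean of two or more determinations) were converted to Ki by Cheng–Prusoff using substrate concentration and Km. For PfNMT, Km was 3.64 μM and substrate was 4.00 μM. The human enzyme values refer to HsNMT1.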

Assay [2] has as its target T1, Glycylpeptide N-tetradecanoyltransferase (Plasmodium falciparum (isolate 3D7), UniProt Q8ILW6).
T1 sequence (Q8ILW6 whole entry): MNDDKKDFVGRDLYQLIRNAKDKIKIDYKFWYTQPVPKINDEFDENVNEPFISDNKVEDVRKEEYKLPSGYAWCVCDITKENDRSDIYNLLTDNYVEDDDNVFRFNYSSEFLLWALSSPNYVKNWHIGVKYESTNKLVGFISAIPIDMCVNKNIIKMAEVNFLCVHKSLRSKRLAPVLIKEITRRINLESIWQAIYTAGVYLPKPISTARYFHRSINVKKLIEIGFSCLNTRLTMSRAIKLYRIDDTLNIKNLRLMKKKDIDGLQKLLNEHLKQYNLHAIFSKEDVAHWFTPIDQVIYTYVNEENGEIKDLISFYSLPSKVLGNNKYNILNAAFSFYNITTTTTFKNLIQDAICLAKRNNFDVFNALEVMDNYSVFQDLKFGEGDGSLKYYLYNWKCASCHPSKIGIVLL
As to the kind of experiment: Inhibition of Plasmodium falciparum N-myristoyltransferase by CPM fluorescence assay. In a few lines: as §1

The nature of assay [3]: Inhibition of Plasmodium vivax N-myristoyltransferase by CPM fluorescence assay. The method in brief:
as §1

Another assay concerns Plasmodium falciparum. The assay can be described thus: Antimicrobial activity against late stage trophozoite form of Plasmodium falciparum 3D7 infected in RBCs after 48 hrs by SYBR green viability assay. It counts as functional, organism-based. Conditions: 3D7, 96 h, in the assay text read “after 96 hrs” for “after 48 hrs”. The method in brief:
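Synchronous 3D7 late trophozoites (33–36 h) were used at 0.1–0.2% parasitemia and 2% hematocrit in washed, buffy-coat-free RBCs, in RPMI 1640 with Albumax, gentamycin and L-glutamine. Seven dilutions from 10.0 to 0.014 μM were run in duplicate at 37 °C under 5% CO2, 5% O2, 90% N2. Drug was replaced at 48 h and incubation continued to 96 h. Read-out was SYBR Green I in saponin/Triton lysis buffer, then fluorescence converted to % growth.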

A short description of assay [4]: Selectivity ratio of Ki for human N-myristoyltransferase to Ki for Plasmodium falciparum N-myristoyltransferase.
The nature of assay [5]: Selectivity ratio of Ki for human N-myristoyltransferase to Ki for Plasmodium vivax N-myristoyltransferase.

Each structure is given as a SMILES string. Where only a bound is given, the exact number is not on record here.

`COc1cc(CCOC(=O)c2sc3ccccc3c2OC2CCNCC2)cc(OC)c1`: the figures for the Ki in assay [1], in assay [2] and in assay [3] were 31 nM, 26 nM and 9 nM, respectively. It took 1410 nM to reach a half-maximal effect with Plasmodium falciparum (EC50).
As to `CC(C)(c1ccccc1)c1nnc(-c2sc3ccccc3c2OC2CCNCC2)o1`, the Ki was found to be 1550 nM in assay [1], 152 nM in assay [2] and 32 nM in assay [3].
For the molecule `c1ccc(CCc2noc(-c3sc4ccccc4c3OC3CCNCC3)n2)cc1`, the figures for the inhibition constant (Ki) in assay [1], in assay [2] and in assay [3] were 1540 nM, 247 nM and 57 nM, respectively. Moreover, in the assay on Plasmodium falciparum, the response was half-maximal at 3790 nM (EC50).
Take `Cc1nn(C)c(C)c1CCc1nnc(-c2sc3ccccc3c2OC2CCNCC2)o1`: the Ki in assay [1] was determined as 824 nM; in assay [2], 124 nM; in assay [3] it was 32 nM.
Consider `Cc1noc(C)c1Cc1nnc(-c2sc3ccccc3c2OC2CCNCC2)o1`, for which the Ki came out at 1050 nM in assay [1], 113 nM in assay [2] and 38 nM in assay [3]. In the assay with Plasmodium falciparum, a half-maximal effect (EC50) was put at 5020 nM. The Ratio Ki in assay [4] came to 8.
Consider `O=C(NCCc1ccccc1)c1sc2ccccc2c1OC1CCNCC1`, for which the Ki was above 100000 nM in assay [1], above 10000 nM in assay [2] and 3780 nM in assay [3].
The corresponding values for `COC(c1ccccc1)c1nnc(-c2sc3ccccc3c2OC2CCNCC2)o1` (racemic) are 3950 nM, 212 nM and 81 nM.
Take `O=C(OCCc1ccccc1)c1sc2ccccc2c1OC1CCNCC1`: the Ki in assay [1] was determined as 10400 nM; in assay [2], 677 nM; in assay [3], 72 nM. This molecule also gave an EC50 in the assay on Plasmodium falciparum of 5600 nM.
The corresponding values for `c1ccc(Cc2nnc(-c3sc4ccccc4c3OC3CCNCC3)o2)cc1` are 1370 nM, 77 nM, 39 nM and 9500 nM.
`COc1cccc(Cc2nc(-c3sc4ccccc4c3OC3CCNCC3)no2)c1`: the Ki worked out at 100 nM in assay [1], 50 nM in assay [2] and 6 nM in assay [3]. Besides, the EC50 in the assay on Plasmodium falciparum was determined as 3260 nM.
Consider `Cc1noc(C)c1CCc1nnc(-c2sc3ccccc3c2OC2CCNCC2)o1`, for which the Ki in assay [1] was 709 nM; in assay [2] it was 186 nM; in assay [3], 47 nM.
Taken in the same sequence, the figures for `c1ccc(C2(c3nnc(-c4sc5ccccc5c4OC4CCNCC4)o3)CC2)cc1` were 976 nM, 98 nM and 34 nM.
As to `c1ccc(Cc2noc(-c3sc4ccccc4c3OC3CCNCC3)n2)cc1`, the Ki in assay [1] worked out at 788 nM; in assay [2], 71 nM; in assay [3] it was 16 nM. The same molecule came in with an EC50 with Plasmodium falciparum of 2300 nM.
Take `Cc1n[nH]c(C)c1Cc1nnc(-c2sc3ccccc3c2OC2CCNCC2)o1`: the Ki in assay [1] came out at 1540 nM; in assay [2], 55 nM; in assay [3], 75 nM. The same molecule yielded an EC50 with Plasmodium falciparum of 2010 nM. For the same molecule, the Ratio Ki in assay [4] was found to be 30.
`O=C(OCCOc1ccccc1)c1sc2ccccc2c1OC1CCNCC1`: the values for the Ki in assay [1], in assay [2] and in assay [3] were 1870 nM, 1130 nM and 123 nM, respectively.
For the molecule `COc1cc(Cc2noc(-c3sc4ccccc4c3OC3CCNCC3)n2)cc(OC)c1`, the Ki in assay [1] was determined as 207 nM; in assay [2], 15 nM; in assay [3], 5 nM. For the same molecule, the EC50 in the assay with Plasmodium falciparum was determined as 2490 nM.
For the molecule `FC(F)(c1ccccc1)c1nnc(-c2sc3ccccc3c2OC2CCNCC2)o1`, the Ki in assay [1] was determined as 2770 nM; in assay [2], 391 nM; in assay [3] it was 182 nM.
The corresponding values for `c1ccc(Cc2nc(-c3sc4ccccc4c3OC3CCNCC3)no2)cc1` are 1190 nM, 120 nM and 13 nM.
The corresponding values for `c1ccc(C(c2ccccc2)c2nnc(-c3sc4ccccc4c3OC3CCNCC3)o2)cc1` are 1920 nM, 465 nM and 142 nM.
Taken in the same sequence, the figures for `O=C(NCCCc1ccccc1)c1sc2ccccc2c1OC1CCNCC1` were above 100000 nM, above 10000 nM and 2530 nM.
As to `COc1cccc(Cc2nnc(-c3sc4ccccc4c3OC3CCNCC3)o2)c1`, the Ki turned out to be 428 nM in assay [1], 33 nM in assay [2] and 18 nM in assay [3]. The molecule also had an EC50 with Plasmodium falciparum of 5500 nM. The Ratio Ki in assay [4] stood at 13; in assay [5], 24.
Regarding `COc1cccc(CCOC(=O)c2sc3ccccc3c2OC2CCNCC2)c1`, the Ki in assay [1] was found to be 2200 nM; in assay [2] it was 120 nM; in assay [3] it was 59 nM. In the assay on Plasmodium falciparum, this molecule gave an EC50 of 4200 nM.
With `O=C(NCCOc1ccccc1)c1sc2ccccc2c1OC1CCNCC1`, the Ki in assay [1] is above 100000 nM; in assay [2], above 10000 nM; in assay [3] it was 2210 nM.
For `COc1cc(Cc2nc(-c3sc4ccccc4c3OC3CCNCC3)no2)cc(OC)c1`, the Ki was found to be 50 nM in assay [1], 15 nM in assay [2] and 8 nM in assay [3]. This molecule also came in with an EC50 with Plasmodium falciparum of 3500 nM.
Taken in the same sequence, the figures for `OC(c1ccccc1)c1nnc(-c2sc3ccccc3c2OC2CCNCC2)o1` (racemic) were 2450 nM, 125 nM, 35 nM and 7340 nM.
Take `COc1cccc(Cc2noc(-c3sc4ccccc4c3OC3CCNCC3)n2)c1`: the values for the Ki in assay [1], in assay [2] and in assay [3] were 192 nM, 51 nM and 8 nM, respectively. The molecule also gave an EC50 with Plasmodium falciparum of 1450 nM.
`Cc1n[nH]c(C)c1CCc1nnc(-c2sc3ccccc3c2OC2CCNCC2)o1`: the Ki was found to be 2250 nM in assay [1] and 226 nM in assay [2].
As for `O=C(OCCCc1ccccc1)c1sc2ccccc2c1OC1CCNCC1`, the Ki in assay [1] was determined as 1160 nM; in assay [2], 3970 nM; in assay [3] it was 66 nM.
Taken in the same sequence, the figures for `CC(c1ccccc1)c1nnc(-c2sc3ccccc3c2OC2CCNCC2)o1` (racemic) were 2070 nM, 334 nM and 77 nM.
`Clc1cccc(Cc2noc(-c3sc4ccccc4c3OC3CCNCC3)n2)c1`: the Ki in assay [1] was determined as 871 nM; in assay [2], 163 nM; in assay [3], 58 nM. Also, the EC50 in the assay on Plasmodium falciparum was determined as 1210 nM.
Consider `c1ccc(Cc2n[nH]c(-c3sc4ccccc4c3OC3CCNCC3)n2)cc1`, for which the Ki in assay [1] turned out to be 893 nM; in assay [2], 270 nM; in assay [3], 71 nM.

For the origin of these results see ChEMBL document CHEMBL3232848, “Design and synthesis of high affinity inhibitors of Plasmodium falciparum and Plasmodium vivax N-myristoyltransferases directed by ligand efficiency dependent lipophilicity (LELP)” (J Med Chem, 2014).
